These results are taken from ChEMBL document CHEMBL3108751, “Isomannide-based peptidomimetics as inhibitors for human tissue kallikreins 5 and 7” (ACS Med Chem Lett, 2014).

Molecules are shown by their SMILES. Activity calls are given as the source filed them. No cut-off for these calls is given here.

Experiment [1] addresses T1, Kallikrein-7 (Homo sapiens, UniProt P49862). In words: Inhibition of human recombinant KLK7 expressed in baculovirus-infected insect cell system using Abz-KLYSSKQ-Eddnp as substrate incubated for 5 mins prior to substrate addition by FRET assay.
In experiment [2] the target is Kallikrein-6 (Homo sapiens) (UniProt Q92876). Kind of experiment: Inhibition of human KLK6 at 1 to 500 uM after 5 mins by spectrophotometry.
The target of experiment [3] is Kallikrein-1 (Homo sapiens) (UniProt P06870). Kind of experiment: Inhibition of human KLK1 at 1 to 500 uM after 5 mins by spectrophotometry.
Sequence of Kallikrein-1 (Homo sapiens) (P06870 25-262 limits assumed): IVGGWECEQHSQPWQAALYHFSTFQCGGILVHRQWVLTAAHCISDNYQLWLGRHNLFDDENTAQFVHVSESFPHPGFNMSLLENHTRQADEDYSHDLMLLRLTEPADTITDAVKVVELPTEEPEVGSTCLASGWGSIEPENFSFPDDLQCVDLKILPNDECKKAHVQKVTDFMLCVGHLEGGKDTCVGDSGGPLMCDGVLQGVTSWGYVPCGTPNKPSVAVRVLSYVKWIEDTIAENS
Experiment [4] has as its target T2, Kallikrein-5 (Homo sapiens, UniProt Q9Y337).
T2 sequence (Q9Y337 whole entry): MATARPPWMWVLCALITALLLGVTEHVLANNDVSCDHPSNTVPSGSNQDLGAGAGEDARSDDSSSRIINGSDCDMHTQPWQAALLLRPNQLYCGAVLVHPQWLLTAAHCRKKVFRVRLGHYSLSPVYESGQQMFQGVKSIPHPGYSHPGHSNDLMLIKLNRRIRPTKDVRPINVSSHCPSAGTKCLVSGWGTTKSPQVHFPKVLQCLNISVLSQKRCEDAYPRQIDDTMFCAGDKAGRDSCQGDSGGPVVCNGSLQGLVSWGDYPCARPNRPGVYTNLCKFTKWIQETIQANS
Kind of experiment: Inhibition of human recombinant KLK5 expressed in baculovirus-infected insect cell system using Abz-KLRSSKQ-Eddnp as substrate incubated for 5 mins prior to substrate addition by FRET assay.

In experiment [5] the target is T2, Kallikrein-5. Kind of experiment: Competitive inhibition of human recombinant KLK5 expressed in baculovirus-infected insect cell system using Abz-KLRSSKQ-Eddnp as substrate incubated for 5 mins prior to substrate addition by Lineweaver-Burk plot analysis. In a few lines:
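FRET substrate Abz-KLRSSKQ-EDDnp hydrolysed by KLK5, with no inhibitor and with 0.5, 1.0 and 2.0 μM inhibitor. Lineweaver–Burk plots were fitted by linear regression. Ki was taken from a secondary plot of Km/Vmax against inhibitor concentration.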

For experiment [6], the target named is T1, Kallikrein-7. Kind of experiment: Competitive inhibition of human recombinant KLK7 expressed in baculovirus-infected insect cell system using Abz-KLYSSKQ-Eddnp as substrate incubated for 5 mins prior to substrate addition by Lineweaver-Burk plot analysis. In a few lines: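 Mechanism was assessed from rates measured without inhibitor and at three inhibitor concentrations. Lineweaver–Burk plots were used to assign the inhibition type and derive Ki.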

Experiment [7] is filed under the species Homo sapiens. Kind of experiment: Selectivity ratio of IC50 for human recombinant KLK5 to IC50 for human recombinant KLK7.
The species entered for experiment [8] is Homo sapiens. Kind of experiment: Selectivity ratio of IC50 for human recombinant KLK7 to IC50 for human recombinant KLK5.

The term IC50 denotes the concentration needed to halve the response being measured. By Ki is commonly meant the equilibrium dissociation constant of an inhibitor or competing ligand from its target.

T1 sequence (P49862 whole entry): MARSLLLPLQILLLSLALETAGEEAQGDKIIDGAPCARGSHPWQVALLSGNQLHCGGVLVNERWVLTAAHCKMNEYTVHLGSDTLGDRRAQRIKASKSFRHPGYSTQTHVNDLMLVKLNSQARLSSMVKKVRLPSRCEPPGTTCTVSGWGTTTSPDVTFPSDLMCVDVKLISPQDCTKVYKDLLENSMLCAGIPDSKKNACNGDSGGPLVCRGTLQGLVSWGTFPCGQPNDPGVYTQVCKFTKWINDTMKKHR

As to `CC(C)(C)OC(=O)N[C@H](COCc1ccccc1)C(=O)N[C@H]1CO[C@H]2[C@@H]1OC[C@H]2OCc1ccccc1`, the values for the IC50 in experiment [1] and in experiment [4] were 84.5 µM and 53.9 µM, respectively. Moreover, the inhibition result in experiment [2] and in experiment [3] was “inactive” each time.
Regarding `CC(C)(C)OC(=O)N[C@@H](CC(=O)OCc1ccccc1)C(=O)O[C@@H]1CO[C@H]2[C@@H]1OC[C@H]2OCc1ccccc1`, the figures for the Ki in experiment [5] and in experiment [6] were 600 nM and 1300 nM, respectively. The IC50 was determined as 10.2 µM in experiment [1] and 4.7 µM in experiment [4]. For the same compound, the inhibition entry in experiment [2] and in experiment [3] was “inactive” throughout.
In the case of `CC(C)(C)OC(=O)N[C@H](Cc1c[nH]c2ccccc12)C(=O)O[C@@H]1CO[C@H]2[C@@H]1OC[C@H]2OCc1ccccc1`, the values for the 50% inhibitory concentration (IC50) in experiment [1] and in experiment [4] were 59.2 µM and 377 µM, respectively. In addition, the inhibition result in experiment [2] and in experiment [3] was “inactive” throughout. Further, the Ratio IC50 in experiment [7] turned out to be 6.
With `CC(C)(C)OC(=O)N[C@H](Cc1c[nH]c2ccccc12)C(=O)N[C@H]1CO[C@H]2[C@@H]1OC[C@H]2OCc1ccccc1`, in experiment [5], the Ki was determined as 28200 nM. For the same compound, the IC50 in experiment [1] worked out at 418 µM; in experiment [4] it was 39.2 µM. In addition, the inhibition result in experiment [2] and in experiment [3] was “inactive” in each case.
`O=C(N[C@H]1CO[C@H]2[C@@H]1OC[C@H]2OCc1ccccc1)[C@H]1CCCN1C(=O)OCc1ccccc1`: the IC50 in experiment [1] was 23.6 µM; in experiment [4], 321 µM. Also, the inhibition entry in experiment [2] and in experiment [3] was “inactive” each time. In addition, in experiment [6], the Ki was 15100 nM.
Consider `O=C(N[C@H]1CO[C@H]2[C@@H]1OC[C@H]2OCc1ccccc1)/C(=C/c1cccs1)NC(=O)c1ccccc1` (stereo in doubt), for which the Ki is 70700 nM in experiment [5] and 1800 nM in experiment [6]. Further, the IC50 is 13.3 µM in experiment [1] and 99.2 µM in experiment [4].
On to `O=C(O[C@@H]1CO[C@H]2[C@@H]1OC[C@H]2OCc1ccccc1)[C@H]1CCCN1C(=O)OCc1ccccc1`, for which the results for the Ki in experiment [5] and in experiment [6] were 300 nM and 1900 nM, respectively. For the same compound, in experiment [8], the Ratio IC50 turned out to be 4. For the same compound, the IC50 in experiment [1] came out at 16.6 µM; in experiment [4], 3.7 µM. In addition, the inhibition result in experiment [2] and in experiment [3] was “inactive” throughout.
`O=C(N[C@H]1CO[C@H]2[C@@H]1OC[C@H]2OCc1ccccc1)[C@H](Cc1ccccc1)NC(=O)[C@@H]1CCCN1C(=O)OCc1ccccc1`: the IC50 was determined as 249 µM in experiment [1] and 157 µM in experiment [4]. The inhibition entry in experiment [2] and in experiment [3] was “inactive” throughout.
Consider `O=C(OC1CO[C@H]2[C@@H]1OC[C@H]2OCc1ccccc1)[C@H](Cc1ccccc1)NC(=O)[C@@H]1CCCN1C(=O)OCc1ccccc1` (single isomer, unassigned), for which the inhibition constant (Ki) amounted to 400 nM in experiment [5] and 2800 nM in experiment [6]. Moreover, the Ratio IC50 in experiment [8] came out at 5. Further, the IC50 in experiment [1] was 19.6 µM; in experiment [4], 3.9 µM. Moreover, the inhibition result in experiment [2] and in experiment [3] was “inactive” throughout.
As to `CSCC[C@H](NC(=O)OC(C)(C)C)C(=O)O[C@@H]1CO[C@H]2[C@@H]1OC[C@H]2OCc1ccccc1`, the IC50 in experiment [1] amounted to 28.7 µM; in experiment [4], 357 µM. Besides, the inhibition result in experiment [2] and in experiment [3] was “inactive” in each case. The Ki in experiment [6] stood at 18400 nM.
With `CC(C)[C@H](NC(=O)OCc1ccccc1)C(=O)N[C@H](Cc1ccccc1)C(=O)N[C@H]1CO[C@H]2[C@@H]1OC[C@H]2OCc1ccccc1`, the Ki in experiment [5] came out at 3400 nM; in experiment [6] it was 3800 nM. Moreover, the IC50 in experiment [1] was determined as 56.6 µM; in experiment [4], 21.7 µM. Moreover, the inhibition result in experiment [2] and in experiment [3] was “inactive” in each case.
Consider `CC(C)[C@@H](NC(=O)OC(C)(C)C)C(=O)O[C@@H]1CO[C@H]2[C@@H]1OC[C@H]2OCc1ccccc1`, for which the half-maximal inhibitory concentration (IC50) stood at 239 µM in experiment [1] and 223 µM in experiment [4]. Besides, the inhibition result in experiment [2] and in experiment [3] was “inactive” in each case.
As for `CC(C)[C@@H](NC(=O)OC(C)(C)C)C(=O)N[C@H]1CO[C@H]2[C@@H]1OC[C@H]2OCc1ccccc1`, the IC50 in experiment [1] was more than 1000 µM; in experiment [4] it was 480 µM. Besides, the inhibition entry in experiment [2] and in experiment [3] was “inactive” in each case.
`CC(C)(C)OC(=O)N[C@@H](CCCCNC(=O)OCc1ccccc1)C(=O)O[C@@H]1CO[C@H]2[C@@H]1OC[C@H]2OCc1ccccc1`: the Ki in experiment [5] stood at 700 nM; in experiment [6] it was 1400 nM. For the same compound, the IC50 turned out to be 13.7 µM in experiment [1] and 9 µM in experiment [4]. Further, the inhibition entry in experiment [2] and in experiment [3] was “inactive” throughout.
On to `CC(C)(C)OC(=O)N[C@@H](CCCCNC(=O)OCc1ccccc1)C(=O)N[C@H]1CO[C@H]2[C@@H]1OC[C@H]2OCc1ccccc1`, for which the Ki in experiment [5] amounted to 2400 nM; in experiment [6], 2900 nM. Moreover, the IC50 in experiment [1] stood at 23.6 µM; in experiment [4], 13.3 µM. Also, the inhibition entry in experiment [2] and in experiment [3] was “inactive” each time.
As for `CSCC[C@H](NC(=O)OC(C)(C)C)C(=O)N[C@H]1CO[C@H]2[C@@H]1OC[C@H]2OCc1ccccc1`, in experiment [5], the Ki worked out at 26600 nM. Further, the values for the IC50 in experiment [1] and in experiment [4] were 457 µM and 37 µM, respectively. Further, the inhibition entry in experiment [2] and in experiment [3] was “inactive” throughout.
On to `CC(C)(C)OC(=O)N1CCC[C@H]1C(=O)O[C@@H]1CO[C@H]2[C@@H]1OC[C@H]2OCc1ccccc1`, for which the IC50 came out at 24.4 µM in experiment [1] and 521 µM in experiment [4]. Besides, the inhibition result in experiment [2] and in experiment [3] was “inactive” each time. In addition, in experiment [7], the Ratio IC50 came to 21.3. In addition, in experiment [6], the Ki is 15600 nM.
Regarding `Cc1ccc(S(=O)(=O)n2cnc(C[C@H](NC(=O)OC(C)(C)C)C(=O)N[C@H]3CO[C@H]4[C@@H]3OC[C@H]4OCc3ccccc3)c2)cc1`, the results for the IC50 in experiment [1] and in experiment [4] were 27.8 µM and 157 µM, respectively. The inhibition entry in experiment [2] and in experiment [3] was “inactive” in each case. The Ratio IC50 in experiment [7] was 6. In addition, the Ki in experiment [6] was 4400 nM.
For `CC(C)(C)OC(=O)N[C@H](COCc1ccccc1)C(=O)O[C@@H]1CO[C@H]2[C@@H]1OC[C@H]2OCc1ccccc1`, the Ki in experiment [5] stood at 2400 nM; in experiment [6] it was 2300 nM. The results for the IC50 in experiment [1] and in experiment [4] were 16 µM and 15.5 µM, respectively. Moreover, the inhibition result in experiment [2] and in experiment [3] was “inactive” in each case.
`CC(C)(C)OC(=O)N[C@H](CCCN/C(=N\C(=O)OCc1ccccc1)NC(=O)OCc1ccccc1)C(=O)N[C@H]1CO[C@H]2[C@@H]1OC[C@H]2OCc1ccccc1`: the Ki in experiment [5] came out at 1700 nM; in experiment [6], 2400 nM. Moreover, the values for the IC50 in experiment [1] and in experiment [4] were 16.9 µM and 11.8 µM, respectively. For the same compound, the inhibition entry in experiment [2] and in experiment [3] was “inactive” throughout.
